WT yeast gro inh: growth inhibition of WT strain, primary screen, mitochondrial fusion inhibitor project, WT and mutant strains, chemical genetic | inhibition, % at 10 µM | 2.1% of 190,000 active | mitochondrial fusion phenotypic screen; in the data active = inhibition above about 58%; tested in S. cerevisiae
G6PDH CS: L. mesenteroides G6PDH inhibitors, counter-screen for G6PDH-coupled screening assays, biochemical, Leuconostoc mesenteroides enzyme | glucose-6-phosphate dehydrogenase [Leuconostoc mesenteroides] | Purified L. mesenteroides G6PDH, diaphorase/resazurin coupled fluorescence, 45 min | inhibition, % at 5 µM | 0.12% of 200,000 active | AID 1020, 2008
L major viab: Leishmania major promastigote growth inhibition, primary screen; Leishmania major promastigotes, resazurin fluorescence viability; inhibition, % at 10 µM; 9% of 200,000 active;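 also: promastigotes grown with compound for 44 hours at 28 °C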
Diaphorase inh: diaphorase inhibitors and chemical oxidizers, primary screen, counter-screen for diaphorase-coupled primary assays, biochemical, uHTS, resorufin fluorescence; diaphorase resazurin-to-resorufin fluorescence, NADH, 16 min; bacterial (C. kluyveri) enzyme, not human; inhibition, % at 20 µM; 0.69% of 190,000 active; AID 1217, 2008;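 active = primary screen inhibition at 20 µM above a set limit, cut at about 50% in these data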;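 also: plate controls were DMSO with full reaction for no effect and wells lacking NADH for full effect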
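material = Clostridium kluyveri diaphorase enzyme | amount = 0.14 U/mL diaphorase, enzyme working solution | schedule = incubation 16 min, room temperature | detection = fluorescence of resorufin formed from resazurin, Ex 544/Em 590 nm | benchmarks = positive control minus NADH, DMSO neutral control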
Diaphorase act: compounds boosting diaphorase resazurin reduction – biochemical, uHTS, resorufin fluorescence, counter-screen for diaphorase-coupled primary assays, primary screen; Diaphorase/resazurin coupled assay, 16 min; active compounds read high; 1 = vehicle wells, 0 = NADH-free wells; activation factor at 20 µM; 0.005% of 190,000 active;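 active = diaphorase activity raised at least twofold by the compound at 20 µM; inactive = activation factor below 2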
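Material: Clostridium kluyveri diaphorase, purified enzyme; Quantity: enzyme 0.07 U/mL final; Medium: HEPES pH 7.4 buffer with MgCl2 and Tween 20; Dosing: single compound dose of 20 µM, 1% DMSO final; Schedule: 16 min reaction at room temperature; Measured by: red resorufin fluorescence at 544/590 nm excitation/emission.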
* hit, by the source's call; / = not tested or not shown. Compounds with a hit are over-represented: about 11% of the library has one in this group of screens. Rule as the data show it, unless noted: active = inhibition above about 50%; inactive = the rest.

SMILES	WT yeast gro inh	G6PDH CS	L major viab	Diaphorase inh	Diaphorase act
O=C(NC(=S)N1CCOCC1)c1cc2ccccc2o1	0	-3	-9	11	0.9
COc1ccc(C(c2nnnn2C2CCCCC2)N2CCN(C)CC2)c(OC)c1 (centres undefined)	5	12	5	/	/
Cc1ccc(OCCN2CCCCCC2)c(C)c1	13	4	96*	8	0.9
CCn1c(C(=O)OC)cc2c1ccn2-c1ccc(F)cc1	77*	-29	23	17	0.8
CCOc1ccc(C(=O)CN2CCN(S(=O)(=O)c3ccc(OC)cc3)CC2)cc1	-6	-41	19	17	0.8
O=C1CCC(=O)N1OCCCOc1ccc(Br)cc1Cl	-8	-4	8	9	0.9
C=CCOC(=O)C(C#N)c1nc2ccccc2nc1N1CCN(Cc2ccccc2)CC1 (centres undefined)	38	6	51*	23	0.8
CC(C)(C)C(=O)C(Oc1cccc2nonc12)n1cncn1 (centres undefined)	7	0	24	13	0.9
CC(C)(C)[C@@H]1C=C(C(=O)NCc2ccccc2)O[C@H](OCc2ccc(CO)cc2)C1	-30	23	97*	29	0.7
COc1ccccc1-n1cnnc1SCc1csc(-c2ccccc2)n1	3	11	17	6	0.9
CSc1ncccc1C(=O)OCC(=O)Nc1cc(C(F)(F)F)ccc1N1CCOCC1	13	9	12	28	0.7
Cc1cccc(-c2n[nH]c([N+](=O)[O-])n2)c1	4	14	-4	15	0.9
CCOc1ccc(CCNC(=O)COC(=O)c2cc(OC)c(OC)c(OC)c2)cc1OCC	-3	4	3	7	0.9
CN1/C(=C\C(=O)c2ccccc2Cl)c2ccccc2CC1(C)C	-12	12	70*	0	1
Clc1ccc(Nc2ccc(NCc3ccccc3)nn2)cc1	27	10	91*	18	0.8
O=C(Nc1cnn(Cc2ccc(Cl)c(Cl)c2)c1)c1nc2ncccn2n1	14	0	8	6	0.9
CC(C)OC(=O)c1cc2c(ccn2C)n1CC(=O)N1CCC(Cc2ccccc2)CC1	7	12	15	30	0.7
CN=CC1=C(O)c2ccccc2C1=O	16	5	-4	14	0.9
O=C(NCC(=O)N1CC(O)CC1C(=O)N1CC(O)CC1C(=O)OCc1ccccc1)OCc1ccccc1 (centres undefined)	-6	1	-5	-9	1.1
Cc1ccc(NS(=O)(=O)c2ccc(NC(=O)c3cccc(NC(=O)C(C)C)c3)cc2)cc1	-2	6	56*	21	0.8
C=CCOC(=O)c1cc(-c2ccc(/C=C3\C(=O)NC(=O)C(C#N)=C3C)o2)ccc1Cl	-4	29	86*	42	0.6
COc1ccccc1Nc1nc(-c2sc(NC(=O)c3cccc(Cl)c3)nc2C)cs1	37	6	10	16	0.8
COc1ccc(C2C([N+](=O)[O-])=C(C)N(C)C(=O)N2C)cc1OC (centres undefined)	-1	2	20	6	0.9
Oc1ccccc1/C=N/Nc1nccnc1Cl	16	-4	98*	23	0.8
Nc1c(C(=O)c2ccccc2)sc(Nc2ccccc2)c1S(=O)(=O)c1ccccc1	-14	3	95*	28	0.7
SMILES	WT yeast gro inh	G6PDH CS	L major viab	Diaphorase inh	Diaphorase act
Nc1nc(-c2ccco2)nn1C(=O)c1ccc([N+](=O)[O-])cc1	-14	4	-6	4	1
Oc1ccccc1CNc1cccc2cccnc12	-3	52*	4	66*	0.3
Cc1cc(C(=O)CSc2nnnn2C)c(C)n1CCc1ccc(F)cc1	-1	5	-3	3	1
COc1cc(/C=N/NC(=O)CCN2CCN(Cc3ccccc3)CC2)cc(OC)c1OC	0	18	52*	4	1
Cc1cc2nc(N=C(N)N)nc(C)c2cc1C	-8	0	100*	1	1
CC1=C(C(=O)Nc2ccccc2)C(c2ccc(C)o2)n2c(s/c(=C/c3ccccc3)c2=O)=N1 (centres undefined)	17	5	95*	4	1
C#CCOc1ccc(/C=C2\SC(=S)N(Cc3cccnc3)C2=O)cc1	-9	-1	1	18	0.8
CC(C)c1ccc(CN(C)CC(O)c2ccccc2)cc1 (centres undefined)	-1	4	75*	3	1
O=[N+]([O-])c1ccc(NCCCNS(=O)(=O)c2ccccc2)c(Cl)c1	21	-14	64*	13	0.9
CN(CC(=O)Nc1ccncc1)S(=O)(=O)c1ccc(Br)cc1	10	8	-1	17	0.8
Cc1nc2ccc(NC(=S)NCCCO)cc2nc1C	-23	56*	-1	25	0.7
O=[N+]([O-])c1cc2c(cc1/C=N/n1c(-c3ccccn3)n[nH]c1=S)OCO2	9	9	53*	47	0.5
Nc1nc2ccc([N+](=O)[O-])c(N)c2s1	1	2	22	15	0.8
CCNC(=O)n1nccc1C(C)Oc1cccc(C(F)(F)F)c1 (centres undefined)	24	8	1	4	1
COc1cc([N+](=O)[O-])cc(/C=N/NC(=O)c2ccc(C)nc2)c1O	-16	8	-9	43	0.6
Cc1cc2nc(CCN(C(=S)NCC(C)C)C3CCCC3)[nH]c2cc1C	/	3	72*	18	0.8
Cc1ccc(C(=O)NC(C)(COc2nonc2C)COc2nonc2C)cc1	-5	2	9	-4	1
CCCCNC(=O)CNC(=S)N(Cc1cc(OC)c(OC)c(OC)c1)C1CCCC1	-21	2	2	11	0.9
N/N=C(/Cc1nc2ccccc2[nH]1)c1ccc([N+](=O)[O-])cc1	90*	1	39	-3	1
CC1=NC(C)(C)Cc2ccccc21	-9	0	-1	8	0.9
Cc1ccc(S(=O)(=O)/C(=C/Cl)NC(=O)c2ccccc2)cc1	-34	4	99*	5	0.9
N/C(CSc1ccc(Cl)cc1)=N\NC(=O)c1ccncc1	-4	10	4	-11	1.1
Cc1c(C(=O)N2CCC(C)CC2)oc2ccc(S(=O)(=O)N3CCC4(CC3)OCCO4)cc12	15	12	-1	5	1
